# High-throughput results as filed in PubChem.
# Most compounds without a hit are left out; they make up all but 1.8% or so of the library.
# Jurkat NFkB inh: inhibitors of induced NF-kB luciferase reporter, primary screen, TCR NF-kB activation inhibitor project, cell-based, luminescence, uHTS; hit rate 0.53% among 330,000; Jurkat, PMA/ionomycin-induced NF-kB luciferase reporter; inhibition, % at 4 µM; in the data active = inhibition above about 50%
# 697 NFkB inh: inhibitors of PMA/ionomycin-induced NF-kB reporter, 697 cells, primary screen, B-cell NF-kB inhibitor project, cell-based, luminescence, uHTS | inhibition, % at 4 µM | AID 435022, 2010 | hit rate 0.33% among 330,000 | 697 B-cell NF-kB luciferase reporter, 16 h; in the data active = inhibition above about 35%
# Gli-Sufu antag: Gli-Sufu pathway antagonists, primary screen, luciferase luminescence, Sufu-KO-LIGHT cells, uHTS. AID 588413, 2011. inhibition, % at 5 µM. Sufu-KO-LIGHT fibroblasts, Gli luciferase reporter luminescence. hit rate 0.74% among 340,000;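 active = inhibition above about 55%, limit read from the data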;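 also: 0% = DMSO-treated cells and 100% = wells with medium but no cells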
# hiPSC survival: enhancers of single-cell hiPSC survival, primary screen, ATPlite luminescence | 100% = ROCK inhibitor wells, 0% = DMSO | survival enhancement, % at 20 µM | hit rate 0.044% among 360,000; in the data active = survival enhancement above about 18%;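 also: cells exposed to compounds for 16 hours before the ATP read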
# Hep lipid drop: inhibitors of hepatocyte lipid droplet formation, primary screen, imaging, high-throughput imaging, BODIPY stain. AML12 mouse hepatocytes, oleate lipid droplets. inhibition, % at 6.5 µM. hit rate 0.4% among 240,000. AID 1656, 2009;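 active = lipid droplet intensity inhibited by at least 50%, with more than 500 cells counted; inconclusive = wells with under 300 cells, treated as cytotoxic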
#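 Test system: AML12 hepatocytes (mouse); reagent: oleate loading, 100 µM; dosing: one dose, 6.5 µM compound; incubation: overnight exposure; signal: fluorescence imaging, 20x objective, two fields per well; read-out basis: % inhibition of corrected integrated BODIPY droplet signal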
# TAG inh: inhibitors of triacylglycerol accumulation, primary screen, cell-based, uHTS, fluorescence, H9c2 | inhibition, % at 12.5 µM | AID 651582, 2012 | hit rate 0.66% among 230,000 | H9c2 cells, Nile Red lipid (TAG) fluorescence; cells loaded with 200 µM oleic acid;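 active = pattern-corrected inhibition of lipid staining of at least 50% with the nuclear-stain viability signal not falling by more than 50%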;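 also: 0% = DMSO wells and 100% = triacsin C control wells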
# Jurkat NFkB conf: PMA/ionomycin-induced NF-kB reporter inhibitors, Jurkat retest, confirmation, T-cell NF-kB inhibitor project, cell-based, luminescence, single concentration; shares compounds with Jurkat NFkB inh; Jurkat NF-kB luciferase, 16 h; inhibition, % at 4 µM; hit rate 27% among 2,700;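 active = inhibition reaching about 45% at 4 µM in either replicate, limit read from the data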;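 also: plate controls were PMA/ionomycin stimulated DMSO wells for no effect and unstimulated DMSO wells for full effect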
# * = called active by the depositor; ? = inconclusive; nt = no result given.
SMILES,Jurkat NFkB inh,697 NFkB inh,Gli-Sufu antag,hiPSC survival,Hep lipid drop,TAG inh,Jurkat NFkB conf
C=CCn1c(-c2ccc(OC)cc2)csc1=Nc1c(C)n(C)n(-c2ccccc2)c1=O,0.7,21.5,-6.4,0.7,-0.5,-3.4,nt
COc1ccc(-n2nc(C(=O)NCC(=O)NC(C)C)c3ccccc3c2=O)cc1OC,-0.3,0.8,-0.6,-0.6,nt,nt,nt
Cc1cc(S(=O)(=O)NC2CC(C)(C)NC(C)(C)C2)c(Cl)cc1Cl,-20.2,-17.3,-18.6,-0.3,-3.0,13.6,nt
CCCNC(=O)c1ccc(-c2nc3ccccc3s2)s1,-161.0,-57.7,10.0,-4.4,8.7,15.4,-94.7
N#Cc1ccc(CSc2nnc(-c3c[nH]c4ccccc34)n2-c2ccccc2)cc1,-10.1,-11.3,17.2,0.3,-5.5,-2.0,nt
O=C(NCc1ccc2c(c1)OCO2)c1cc([N+](=O)[O-])ccc1N1CCCCC1,65.2*,-53.8,28.0,2.8,-3.8,nt,29.7
CCOc1ccc(S(=O)(=O)N2c3ccccc3CC2C)cc1 (stereo unspecified),70.9*,10.0,7.5,-2.2,-166.5,nt,50.7*
O=C(CN1C(=O)NC2(CCOc3ccccc32)C1=O)NCCc1ccccc1 (stereo unspecified),63.7*,-1.0,-10.8,-0.5,nt,-6.8,13.6
O=C(/C=C\c1ccco1)Nc1cc([N+](=O)[O-])ccc1F,67.9*,-31.1,22.8,-2.4,?,nt,16.9
C=CC[C@H](CC(=O)NCCO)C(=O)N[C@H](COC(=O)[C@H](CC=C)CC(=O)OC(C)(C)C)c1ccccc1,-2.0,2.2,-2.8,1.1,nt,6.8,nt
O=C(c1cc(COc2cccc(C(F)(F)F)c2)on1)N1CCC(c2ccccc2)CC1,0.8,-2.2,6.1,0.3,-29.2,-14.1,nt
O=C(c1ccc(Br)cc1)c1cc([N+](=O)[O-])ccc1N1CCOCC1,72.1*,-43.3,21.7,-3.9,-25.6,29.9,51.4*
COc1ccc(-c2csc(-c3cccs3)n2)c(OC)c1,-186.2,-119.2,-111.1,0.2,-0.4,-15.3,-130.6
CCC(=O)Nc1ccc(OCc2nc3ccccc3s2)cc1,-150.0,-213.5,-78.9,2.8,15.4,-8.2,-92.8
CN(C)CCn1c(=O)n(Cc2ccccc2)c(=O)c2c3c(sc21)CCCCC3,0.8,-5.5,18.3,-0.3,1.5,nt,nt
O=C(N/N=C(\c1ccccc1)c1cccnc1)c1cccc(F)c1,52.4*,-10.2,94.2*,-0.2,-19.8,28.3,54.9*
CC(C)CNC(=O)C1CCN(S(=O)(=O)c2ccc3c(c2)OCCO3)CC1,11.3,7.3,-12.1,0.5,nt,1.2,nt
COc1ccc(C)c2sc(NNC(=O)COc3ccccc3)nc12,-8.5,-3.8,nt,nt,-1.5,nt,nt
O=C(NCC(c1ccco1)N1CCc2ccccc21)C(=O)Nc1ccc(F)cc1F (stereo unspecified),60.4*,-23.2,-6.8,-0.5,nt,-8.0,16.2
CN(CCCNC(=O)Cn1cccc1C(=O)c1ccccc1)C1CCCCC1,-0.2,1.2,11.4,-0.4,21.4,-7.8,nt
Cc1cccc(OCCC(=O)Nc2ccc(F)c(Cl)c2)c1,-6.4,4.2,30.9,0.4,-6.2,nt,nt
O=C(CSc1nnc(-c2csc3c2CCCC3)o1)Nc1ccccc1,-172.8,-212.3,-66.6,-4.6,nt,14.7,-125.5
CC(OC(=O)c1ccco1)C(=O)Nc1ncc(Cl)cc1Cl (stereo unspecified),7.9,16.2,0.9,-0.1,nt,3.7,nt
O=C1CN(C(=O)c2cccc(Br)c2)c2ccccc2N1,52.0*,-39.4,-6.8,-0.5,3.8,nt,16.1
Cc1ccc(C)c(N=Nc2ccc(O)c3ncccc23)c1,78.3*,-103.2,66.9*,-3.8,28.8,108.3*,65.5*
SMILES,Jurkat NFkB inh,697 NFkB inh,Gli-Sufu antag,hiPSC survival,Hep lipid drop,TAG inh,Jurkat NFkB conf
CC1CCc2nc(NC(=O)c3cc(C(C)(C)C)nn3C)sc2C1 (stereo unspecified),-18.4,-23.0,4.9,-0.7,-34.6,24.3,nt
O=C(CSc1ncnc2sccc12)NCc1ccc2c(c1)OCO2,5.4,-12.3,-0.6,-1.9,nt,-7.7,nt
COc1ccc(C(C(=O)NC(C)(C)C)N(C[C@H]2CC[C@@H]([C@@H]3CC[C@H](CO)O3)O2)C(=O)c2ccccc2)cc1 (stereo partly specified),nt,11.9,8.3,-0.5,nt,-0.4,nt
CCOC(=O)[C@H]1[C@H]2COc3ccc(C)cc3[C@@H]2N2C(=O)[C@@H](C)NC(=O)[C@@]12C,-1.9,0.9,-2.7,-0.2,nt,nt,nt
COc1ccccc1NC(=O)Cn1nnc(C(=O)NCc2cccs2)c1N,52.8*,-12.9,3.0,0.8,-144.7,nt,62.6*
CCC(=O)N1CCC(C)(C(=O)Nc2ccc3c(c2)OCCO3)C1 (stereo unspecified),nt,nt,nt,-1.2,nt,5.6,nt
Cc1cc(C(=O)CSc2nnc(N)s2)c(C)n1Cc1cccs1,-150.1,-150.5,-37.8,-1.3,-3.2,nt,-53.4
COC(=O)c1[nH]c2ccc(F)cc2c1NS(=O)(=O)c1ccc(OC)cc1,65.5*,-44.5,1.5,-0.9,-15.1,nt,47.4*
CCC(CO)NCc1ccc(OCC(=O)Nc2cccc(C(F)(F)F)c2)c(OC)c1 (stereo unspecified),-1.8,-26.8,7.6,-1.8,-12.3,nt,nt
CCOC(=O)c1c(N)n(-c2ccc(N)cc2)c2nc3ccccc3nc12,6.3,18.3,-6.2,1.3,41.5,10.1,nt
CCOc1cc(N2CCOCC2)c(OCC)cc1NC(=O)c1cc(S(=O)(=O)N2CCOCC2)ccc1F,61.9*,-4.0,1.9,-0.3,nt,19.5,22.9
CCC(C)[C@H](NC(=O)N1CC(=O)Nc2ccccc21)C(=O)N[C@@H](Cc1c[nH]c2ccccc12)C(=O)O (stereo partly specified),6.6,12.1,4.7,3.2,nt,nt,nt
CSc1ccc(CN2CCN(C(=O)c3ccc([N+](=O)[O-])cc3)CC2)cc1,53.4*,-27.4,-9.1,1.1,1.6,-14.0,31.6
C1=CC(c2cc3ccccc3o2)OC(CCc2ccccc2)C1 (stereo unspecified),-5.5,24.4,3.7,-0.7,-24.0,-36.0,nt
Nc1cccc2nc3ccccc3cc12,62.4*,24.1,-15.4,-2.3,-44.7,123.0,-3.9
C[C@H]1CN([C@@H](C)CO)C(=O)CCCn2cc(nn2)CO[C@@H]1CN(C)C(=O)Nc1ccc(F)cc1,nt,nt,nt,-1.2,nt,9.0,nt
COc1ccc2c(c1OC)C(=O)N1c3ccccc3C(=O)N(c3ccccc3)C21 (stereo unspecified),53.6*,27.8,1.7,-0.5,37.7,nt,5.6
Nc1nc(-c2ccccc2)cc(N2CCCCC2)n1,54.8*,-33.2,5.3,-1.0,?,76.2*,41.6
COc1ccc(S(=O)(=O)Nc2ccc3c(c2)OCO3)cc1OC,-15.0,-8.3,-2.7,-4.0,-4.9,nt,nt
O=C(NCCCCc1ccccc1)c1ccccc1Br,-3.0,-8.9,2.3,0.6,nt,-6.0,nt
C[n+]1c2n(c3ccccc31)N=C(c1cc(C(C)(C)C)c(O)c(C(C)(C)C)c1)CS2,52.1*,-7.9,88.8*,0.0,-94.1,28.7,2.8
O=C(CSc1ccc(C(F)(F)F)cn1)Nc1ccccc1,-6.2,8.2,-5.0,0.4,7.4,-2.0,nt
